Experimental data taken from ChEMBL document CHEMBL1141088, “A new pyridazine series of GABAA alpha5 ligands” (J Med Chem, 2005).

Tests used:
[1] = biological target: T1, GABA-A receptor; alpha-1/beta-3/gamma-2 (Homo sapiens, UniProt P14867+P18507+P28472); assay: Displacement of [3H]-Ro- 15-1788 binding from human recombinant Gamma-aminobutyric acid A receptor alpha-1-beta-3-gamma-2 expressed in mouse fibroblast L(tk-) cells (30 min at 24 degrees C, pH 7.4); assay type: cell-based
T1 sequence (P14867 whole entry): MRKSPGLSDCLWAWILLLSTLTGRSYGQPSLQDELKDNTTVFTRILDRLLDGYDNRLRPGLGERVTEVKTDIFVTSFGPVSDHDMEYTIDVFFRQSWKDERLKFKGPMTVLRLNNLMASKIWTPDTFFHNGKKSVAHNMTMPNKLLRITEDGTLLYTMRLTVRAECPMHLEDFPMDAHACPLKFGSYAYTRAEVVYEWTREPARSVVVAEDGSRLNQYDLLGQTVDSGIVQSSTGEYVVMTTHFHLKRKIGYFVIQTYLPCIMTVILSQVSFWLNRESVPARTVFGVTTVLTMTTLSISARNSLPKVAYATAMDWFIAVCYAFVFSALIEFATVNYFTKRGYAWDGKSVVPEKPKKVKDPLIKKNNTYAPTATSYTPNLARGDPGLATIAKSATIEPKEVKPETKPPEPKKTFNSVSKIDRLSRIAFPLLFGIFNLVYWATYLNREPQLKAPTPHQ
T1 sequence (P18507 whole entry): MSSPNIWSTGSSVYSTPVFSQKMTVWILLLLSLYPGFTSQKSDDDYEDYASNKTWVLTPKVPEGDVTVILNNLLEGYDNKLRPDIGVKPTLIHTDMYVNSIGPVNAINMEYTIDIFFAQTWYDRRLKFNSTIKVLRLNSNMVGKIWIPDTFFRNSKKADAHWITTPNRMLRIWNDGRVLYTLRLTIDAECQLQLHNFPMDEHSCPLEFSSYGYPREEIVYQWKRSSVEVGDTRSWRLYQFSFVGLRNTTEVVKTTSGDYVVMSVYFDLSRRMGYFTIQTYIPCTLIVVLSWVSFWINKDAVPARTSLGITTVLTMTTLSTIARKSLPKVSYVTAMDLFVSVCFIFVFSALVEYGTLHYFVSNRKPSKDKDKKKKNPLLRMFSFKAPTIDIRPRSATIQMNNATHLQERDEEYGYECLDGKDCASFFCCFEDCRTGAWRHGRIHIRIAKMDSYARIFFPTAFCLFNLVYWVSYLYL
T1 sequence (P28472 whole entry): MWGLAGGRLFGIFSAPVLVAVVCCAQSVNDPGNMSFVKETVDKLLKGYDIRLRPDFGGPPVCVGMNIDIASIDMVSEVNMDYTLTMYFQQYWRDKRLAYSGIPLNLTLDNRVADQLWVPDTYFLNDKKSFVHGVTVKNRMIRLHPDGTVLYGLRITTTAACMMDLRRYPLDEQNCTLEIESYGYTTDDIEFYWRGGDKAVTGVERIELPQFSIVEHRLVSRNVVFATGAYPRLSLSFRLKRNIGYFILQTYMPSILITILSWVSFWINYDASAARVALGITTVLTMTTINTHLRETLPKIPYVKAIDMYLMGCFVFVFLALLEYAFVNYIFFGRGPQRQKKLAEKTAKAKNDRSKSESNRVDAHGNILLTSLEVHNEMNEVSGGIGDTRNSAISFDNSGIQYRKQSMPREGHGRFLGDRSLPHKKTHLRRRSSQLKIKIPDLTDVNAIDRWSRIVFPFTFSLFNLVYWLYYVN
Procedure, shortened: (§1)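 Membranes from L(tk-) cells stably expressing human α1, α3 or α5 β3γ2 in 50 mM Tris pH 7.4. [3H]Ro15-1788 at 1.8 nM final, 30 min at 24 °C. Nonspecific binding set with 10 µM flunitrazepam, total binding in 0.1% DMSO. Filtration, scintillation counting. Ki is mean ± SEM of ≥3 independent determinations.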

[2] = biological target: T1, GABA-A receptor; alpha-1/beta-3/gamma-2; assay: Negative logarithm of effective concentration against GABA-A alpha-1-beta-3-gamma-2 receptor; assay type: protein-complex assay
Procedure, shortened: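 Whole-cell patch clamp of L(tk-) cells stably expressing human α1, α3 or α5 β3γ2s, perfused with bicarbonate saline pH 7.2, CsCl pipette solution pH 7.3. Drugs applied by double-barrelled pipette; GABA in 5 s pulses at 30 s intervals. Modulation measured against a GABA EC20 set for each cell; curves fitted to a Hill equation.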

[3] = biological target: T2, GABA-A receptor; alpha-3/beta-3/gamma-2 (Homo sapiens, UniProt P18507+P28472+P34903); assay: Displacement of [3H]-Ro- 15-1788 binding from human recombinant Gamma-aminobutyric acid A receptor alpha-3-beta-3-gamma-2 expressed in mouse fibroblast L(tk-) cells (30 min at 24 degrees C, pH 7.4); assay type: cell-based; procedure, shortened: as §1
T2 sequence (P18507 whole entry): T1 sequence (P18507 whole entry)
T2 sequence (P28472 whole entry): T1 sequence (P28472 whole entry)
T2 sequence (P34903 whole entry): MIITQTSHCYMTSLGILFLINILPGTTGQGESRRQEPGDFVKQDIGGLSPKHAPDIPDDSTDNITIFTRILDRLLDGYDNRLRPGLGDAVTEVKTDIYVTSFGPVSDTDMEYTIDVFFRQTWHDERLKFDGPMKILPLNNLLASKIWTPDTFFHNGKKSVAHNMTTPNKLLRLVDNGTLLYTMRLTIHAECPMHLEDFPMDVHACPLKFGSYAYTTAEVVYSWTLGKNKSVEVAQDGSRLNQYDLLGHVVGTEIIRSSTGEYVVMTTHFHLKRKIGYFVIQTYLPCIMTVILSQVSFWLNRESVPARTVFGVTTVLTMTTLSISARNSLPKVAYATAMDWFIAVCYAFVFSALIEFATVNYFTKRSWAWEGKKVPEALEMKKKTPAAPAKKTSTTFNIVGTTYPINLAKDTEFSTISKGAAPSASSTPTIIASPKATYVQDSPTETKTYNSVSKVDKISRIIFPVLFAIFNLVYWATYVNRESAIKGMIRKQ

[4] = biological target: GABA-A receptor; alpha-3/beta-3/gamma-2 (Homo sapiens) (UniProt P18507+P28472+P34903); assay: Efficacy at GABAA alpha-3-beta-3-gamma-2 receptor expressed in mouse fibroblast L(tk-) cells measured at 300 nM derived from at least three plates/day screened over a minimum of 2 days; assay type: functional, cell-based
Procedure, shortened: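 FRET membrane-potential (VIPR) assay in L(tk-) cells with receptor expression induced 24 h by 1 µM dexamethasone. Dye-loaded 30 min in low-Cl- HEPES buffer pH 7.4: 4 µM CC2-DMPE, 1 µM DiSBAC2(3), 0.5 mM tartrazine. Basal read 8 s, compound at 300 nM, half-maximal GABA 22 s later, 1 Hz reads. Background-subtracted 460/580 nm ratio, normalized to DMCM as -100%.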

## N#Cc1cccc(-c2cnnc(-c3ccccc3)c2)c1
[1]
  Ki: 7 nM
[2]
  EC50: 2.95 nM
[3]
  Ki: 14 nM
[4]
  Efficacy: -4
